PubChem BioAssay
Calls of active or inactive are those of the source.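 Rule for the calls, unless noted: active = visually confirmed hit in the image check and inhibition above 20%; inconclusive = visually confirmed hit but inhibition not above 20%; inactive = no visual hit in the image check.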

Experiments:
[1] = inhibitors of TNFa-induced NFkB p65 translocation, primary screen, imaging, HUVEC, MLSMR starter and 10KST1 sets (AID 438;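 active = inhibition above 20% together with a positive visual image hit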;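 note: compound added about 3h40 before a 20 min TNFalpha stimulation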;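 for inhibition: signal is the nuclear over cytoplasmic p65 intensity ratio per well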); details: HUVEC TNFa-induced p65 nuclear translocation; cell count: measured here: nuclei count (cytotoxicity indicator), at 2.08 µM; inhibition: at 2 µM, stronger effect = higher value, 0% TNFa-plus-vehicle, 100% no-TNFa wells
[2] = reduction of polyQ htt aggregates in cells – imaging, exon1htt(103Q)mCFP cells, high-content imaging, primary screen (AID 483;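 active = visual image review flags a hit and inhibition of aggregation exceeds 20%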;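 note: compound exposure lasted 3 days before fixation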;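 for nuclei count: percent of the per-plate median nuclei count of sample wells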); details: exon1htt(103Q)mCFP cell line, aggregate imaging, at 2 µM; inhibition of aggregation: stronger effect = higher value; nuclei count: measured here: cell count, toxicity
[3] = endothelial E-selectin expression blockers – imaging, HUVEC, immunofluorescence, MLSMR starter and 10KST1 sets, primary screen (AID 487); details: HUVEC TNFalpha-induced E-selectin immunofluorescence imaging, at 2 µM; inhibition: stronger effect = higher value; nuclei count: measured here: cell number, toxicity;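 for inhibition: signal is fraction of cell area covered by stained E-selectin grains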;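 for nuclei count: 100% = median nuclei count of all wells on the same plate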
[4] = biological target: Voltage-gated potassium channel subunit beta-2 (Rattus norvegicus) (UniProt P62483); assay: inhibitors of rat Kvbeta2 reductase activity – biochemical, NADPH fluorescence, primary screen (AID 622;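 active = fluorescence slope higher than the sample average by over 3 SD, cut at about -0.22 in these data, passing the limit was not always enough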;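 note: slope of raw intensity against log time taken from 70 to 1610 s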); details: recombinant KvBeta, 4-cyanobenzaldehyde reduction, at 10 µM, stronger effect = higher value
[5] = biological target: Voltage-gated potassium channel subunit beta-2 (Rattus norvegicus) (UniProt P62483); assay: enhancers of rat Kvbeta2 NADPH turnover – biochemical, NADPH fluorescence, primary screen (AID 623;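 active = NADPH fluorescence slope more negative than the mean of all samples by about 3 SD, 99.7% confidence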;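 note: fluorescence intensity change per second fitted from 20 to 320 s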); details: Recombinant KvBeta, NADPH fluorescence decrease slope, 10 min; at 10 µM; stronger effect = lower value
[6] = biological target: Muscarinic acetylcholine receptor M4 (Homo sapiens) (UniProt P08173); assay: M4-linked GIRK flux change, two-sided – cell-based, HEK293 M4/GIRK, thallium flux, BTC-AM, M4 allosteric agonist project, primary screen (AID 625;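 active = fluorescence slope after compound addition differing from the mean of all tested samples at 99.7% confidence, mostly higher but some lower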;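 note: thallium influx through GIRK channels coupled to M4 in HEK293 cells with BTC-AM dye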); details: at 10 µM, actives lie on both sides
Method in brief: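 System: HEK293 cells with M4 receptor and GIRK channels | Incubation: Cells overnight at 37 °C, BTC-AM loading 1 h, reads 2 min total | Technique: Kinetic BTC-AM fluorescence sampled at 1 Hz, 10 s pre-addition baseline | Measure: Post-addition slope, 15–24 s, of baseline-normalized fluorescence | Control set: Carbachol positive, DMSO negative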

[7] = blockers of RIG-like receptor reporter activation – cell-based, Sendai virus stimulus, luciferase, 10K MLSCN set, TLR/RLR signaling modifier project, primary screen (AID 602276;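 active = inhibition at or above 50% at 10 µM; inactive = inhibition below 50%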;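 note: firefly luciferase from ISG56 promoter only with Renilla not read in this screen; 0% = Sendai virus plus DMSO and 100% = medium plus DMSO without virus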); details: HEK293 RL24 IRF3 luciferase reporter, at 10 µM, stronger effect = higher value
[8] = TLR3 IRF3 reporter activation blockers – cell-based, poly I:C stimulus, luciferase, 10K MLSCN set, primary screen (AID 602277;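 active = inhibition of the reporter signal at or above 50%; inactive = inhibition below 50%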); details: HEK293-TLR3 RL24 IRF3 luciferase reporter, at 10 µM, stronger effect = higher value

Chain of Muscarinic acetylcholine receptor M4 (Homo sapiens) (P08173 whole entry, looked up): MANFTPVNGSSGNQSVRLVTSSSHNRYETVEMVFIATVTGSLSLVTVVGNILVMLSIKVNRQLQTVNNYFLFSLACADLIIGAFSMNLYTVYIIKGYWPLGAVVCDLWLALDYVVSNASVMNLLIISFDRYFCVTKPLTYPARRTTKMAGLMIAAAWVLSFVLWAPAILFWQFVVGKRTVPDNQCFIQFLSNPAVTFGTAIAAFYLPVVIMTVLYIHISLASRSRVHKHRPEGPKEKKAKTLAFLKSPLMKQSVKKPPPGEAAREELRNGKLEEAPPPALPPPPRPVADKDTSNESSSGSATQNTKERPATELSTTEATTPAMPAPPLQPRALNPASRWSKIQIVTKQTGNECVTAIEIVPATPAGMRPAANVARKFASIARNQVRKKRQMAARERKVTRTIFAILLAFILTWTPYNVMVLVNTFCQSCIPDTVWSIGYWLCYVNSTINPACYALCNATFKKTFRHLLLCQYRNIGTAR
Chain of Voltage-gated potassium channel subunit beta-2 (Rattus norvegicus) (P62483 whole entry, looked up): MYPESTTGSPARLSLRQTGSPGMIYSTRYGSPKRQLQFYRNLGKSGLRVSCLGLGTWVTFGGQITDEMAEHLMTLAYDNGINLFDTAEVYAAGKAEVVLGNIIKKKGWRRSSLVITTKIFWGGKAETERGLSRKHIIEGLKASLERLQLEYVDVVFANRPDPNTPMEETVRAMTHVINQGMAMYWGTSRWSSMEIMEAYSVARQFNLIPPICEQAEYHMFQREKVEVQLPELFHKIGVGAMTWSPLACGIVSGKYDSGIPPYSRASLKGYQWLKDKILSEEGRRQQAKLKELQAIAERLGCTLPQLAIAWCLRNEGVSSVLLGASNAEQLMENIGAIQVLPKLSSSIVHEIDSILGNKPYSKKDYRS

| Structure (SMILES) | cell count [1] | inhibition [1] | inhibition of aggregation [2] | nuclei count [2] | inhibition [3] | nuclei count [3] | fluorescence slope [4] | NADPH fluorescence slope [5] | fluorescence slope [6] | inhibition [7] | inhibition [8] |
| --- | --- | --- | --- | --- | --- | --- | --- | --- | --- | --- | --- |
| CCC(=O)N1CCc2cc(Br)cc(S(=O)(=O)N3CCCCCC3)c21 | 434 | -3.9% (inactive) | 34.8% (inactive) | 65.9% | 13.2% (inactive) | 99.9% | -0.54 (inactive) | -5.4e-06 (inactive) | 0.00616 (inactive) | 7.37% (inactive) | 12.3% (inactive) |
| Cc1cc(C)n2cc(CSCc3ccco3)nc2n1 | 566 | -13.6% (inactive) | 4.9% (inactive) | 89.3% | 18.2% (inactive) | 88.2% | -0.238 (inactive) | -2.7e-05 (inactive) | 0.00628 (inactive) | 11.1% (inactive) | 8.26% (inactive) |
| CCCc1cc(-c2n[nH]c(C)c2-c2ccc(C(=O)OCC)o2)c(O)cc1O | 651 | 2% (inactive) | -2.2% (inactive) | 88.5% | -35.2% (inactive) | 113% | -0.571 (inactive) | -2e-05 (inactive) | 0.00514 (inactive) | 12.8% (inactive) | 17.9% (inactive) |
| O=C(c1cn(-c2ccccc2)nc1-c1cccs1)N1CCN(c2ccccn2)CC1 | 465 | -10.8% (inactive) | 11.5% (inactive) | 84.1% | -83% (inactive) | 150% | -0.421 (inactive) | 4e-05 (inactive) | 0.00586 (inactive) | 6.18% (inactive) | -18.9% (inactive) |
| CC(O)c1nc2ccccc2n1C1CCCCC1 (stereo not drawn) | 631 | -19.6% (inactive) | -4.7% (inactive) | 99.7% | -16.4% (inactive) | 111% | -0.585 (inactive) | 4.8e-06 (inactive) | 0.00511 (inactive) | 20.2% (inactive) | 24.7% (inactive) |
| O=C(CCN1CCOCC1)Nc1cccc(Br)c1 | 354 | -5.1% (inactive) | -9.3% (inactive) | 134% | -70.3% (inactive) | 125% | -0.409 (inactive) | 9.1e-05 (inactive) | 0.00691 (inactive) | 16.1% (inactive) | 15.9% (inactive) |
| CC(OC(=O)c1cccc(NS(C)(=O)=O)c1)C(=O)Nc1ccc(N2CCOCC2)cc1 (stereo not drawn) | 415 | -11.6% (inactive) | -32.5% (inactive) | 101% | -52.8% (inactive) | 148% | -0.559 (inactive) | -3.1e-05 (inactive) | 0.0061 (inactive) | 16.6% (inactive) | -7.05% (inactive) |
| CCCCOc1ccc(C(=O)Nc2ccc(N3CCN(C(=O)C(C)C)CC3)cc2)cc1 | 825 | -3.3% (inactive) | -19.5% (inactive) | 92.4% | -59.7% (inactive) | 115% | -0.44 (inactive) | -1.7e-05 (inactive) | 0.0053 (inactive) | 13.8% (inactive) | -10.4% (inactive) |
| CCCCNS(=O)(=O)c1ccc(OC)c2ncccc12 | 568 | 4.1% (inactive) | 16.3% (inactive) | 115% | -1.9% (inactive) | 93% | -0.337 (inactive) | -4.1e-05 (inactive) | 0.00627 (inactive) | -12.5% (inactive) | -11.5% (inactive) |
| COc1ccc(OC)c(NC(=O)CCN2CCN(c3ccccc3F)CC2)c1 | 529 | 10.1% (inactive) | 10.6% (inactive) | 81.2% | -63.8% (inactive) | 101% | -0.54 (inactive) | -3.3e-05 (inactive) | 0.00417 (inactive) | 1.17% (inactive) | 0.616% (inactive) |
| O=C(C1CCN(S(=O)(=O)Cc2ccccc2)CC1)N1CCN(c2ncccn2)CC1 | 354 | -9.2% (inactive) | 0.1% (inactive) | 67% | 34.3% (inactive) | 96.8% | -0.431 (inactive) | -0.000431 (inactive) | 0.00525 (inactive) | -3.88% (inactive) | -4.47% (inactive) |
| N#Cc1c(-c2ccccc2)nc(SCc2nc(N)nc(N3CCCCC3)n2)[nH]c1=O | 401 | -14% (inactive) | 13% (inactive) | 85.3% | -20.8% (inactive) | 97.8% | -0.442 (inactive) | 0.000117 (inactive) | 0.00582 (inactive) | 14.8% (inactive) | -10.4% (inactive) |
| COc1cc(OC)cc(-n2nnnc2SCC(=O)N2CCCC2)c1 | 740 | -7.3% (inactive) | 18.3% (inactive) | 94.2% | 12% (inactive) | 103% | -0.622 (inactive) | 1.7e-05 (inactive) | 0.0053 (inactive) | 15.1% (inactive) | 23.1% (inactive) |
| CCOC(=O)c1ccc(NC(=O)CCNc2c(N3CCCC3)c(=O)c2=O)cc1 | 266 | 0% (inactive) | 26.6% (inactive) | 70.7% | -20.2% (inactive) | 117% | -0.609 (inactive) | 5.7e-06 (inactive) | 0.00478 (inactive) | 4.44% (inactive) | 10.6% (inactive) |
| Cc1cc(C)n2nc(S(=O)(=O)N(C)Cc3ccccc3)nc2n1 | 560 | -10.1% (inactive) | -1.6% (inactive) | 110% | -35.3% (inactive) | 116% | -0.313 (inactive) | -3.3e-05 (inactive) | 0.00664 (inactive) | -4.55% (inactive) | 8.01% (inactive) |
| O=C(O)C1CC(=O)N(c2ccc(OCc3ccccc3Cl)cc2)C1 (stereo not drawn) | 339 | -2.2% (inactive) | 12.7% (inactive) | 97.1% | -95.2% (inactive) | 94.8% | -0.644 (inactive) | 4e-05 (inactive) | 0.0043 (inactive) | 18.4% (inactive) | 23.2% (inactive) |
| c1ccc(-c2noc(C34CC5CC(CC(C5)C3)C4)n2)nc1 | 362 | 10.2% (inactive) | 17.1% (inactive) | 98.3% | -53.7% (inactive) | 102% | -0.554 (inactive) | -0.00016 (inactive) | 0.00439 (inactive) | -32.9% (inactive) | -64.6% (inactive) |
| Cc1ccc(-c2cc(C(=O)Nc3cc(C)ccc3C)[nH]n2)c(O)c1 | 390 | -4.3% (inactive) | 3.8% (inactive) | 120% | -50.5% (inactive) | 144% | -0.362 (inactive) | 2.9e-05 (inactive) | 0.00727 (inactive) | -2.53% (inactive) | -27.3% (inactive) |
| CC(C(=O)OCn1nnc2ccccc2c1=O)N1C(=O)c2ccccc2C1=O (stereo not drawn) | 532 | -15.6% (inactive) | 13.2% (inactive) | 84.6% | 15.7% (inactive) | 76.4% | -0.62 (inactive) | 2e-05 (inactive) | 0.00486 (inactive) | 12.3% (inactive) | 21.1% (inactive) |
| Cc1cc2nc3c(nc2cc1C)C1(C(=O)O)CCC3(C)C1(C)C (stereo not drawn) | 376 | -12.3% (inactive) | -4.4% (inactive) | 95% | -109% (inactive) | 101% | -0.547 (inactive) | -0.000111 (inactive) | 0.00318 (inactive) | 13.5% (inactive) | 15.6% (inactive) |
| Cc1c(NC(=O)C(C)OC(=O)C(NC(=O)c2ccco2)C(C)C)c(=O)n(-c2ccccc2)n1C (stereo not drawn) | 419 | -8% (inactive) | -12.5% (inactive) | 105% | -25.3% (inactive) | 106% | -0.276 (inactive) | -5.3e-05 (inactive) | 0.00712 (inactive) | 10.2% (inactive) | 14.1% (inactive) |
| Cn1c(=O)c2ccccc2n(Cc2ccccc2F)c1=O | 254 | -8.1% (inactive) | 8.7% (inactive) | 74.6% | -51.8% (inactive) | 73.9% | -0.451 (inactive) | -7.1e-05 (inactive) | 0.00416 (inactive) | 1.3% (inactive) | 65.6% (active) |
| COc1ccc(OC)c(S(=O)(=O)NCCO)c1 | 217 | -7.9% (inactive) | 11% (inactive) | 112% | 33.4% (inactive) | 102% | -0.567 (inactive) | -2.1e-05 (inactive) | 0.00652 (inactive) | 16% (inactive) | 24.6% (inactive) |
| C=CCn1c(=O)[nH]c2cc(C(=O)N3CCN(c4ccc(C(C)=O)cc4)CC3)ccc2c1=O | 359 | -1.8% (inactive) | 20.3% (inactive) | 101% | -161% (inactive) | 106% | -0.464 (inactive) | 1.5e-05 (inactive) | 0.00531 (inactive) | -1.65% (inactive) | -9.26% (inactive) |
| CCCCN(CCCC)C(=O)CN(C)S(=O)(=O)c1ccc2c(c1)n(C)c(=O)c(=O)n2C | 354 | -5.1% (inactive) | -10.5% (inactive) | 88.3% | -75.3% (inactive) | 121% | -0.466 (inactive) | -4.4e-06 (inactive) | 0.00642 (inactive) | 11.1% (inactive) | 22.5% (inactive) |
| Cc1n[nH]c(C)c1S(=O)(=O)N1CCCCCC1 | 355 | 1.8% (inactive) | -0.3% (inactive) | 99.2% | -12.3% (inactive) | 110% | -0.488 (inactive) | 1.3e-05 (inactive) | 0.00614 (inactive) | 1.38% (inactive) | 25% (inactive) |
| Cc1ccc(-c2[nH]nc3c2C(c2ccc(OC(=O)N4CCOCC4)cc2)C(C#N)=C(N)O3)cc1 (stereo not drawn) | 742 | 10.8% (inactive) | 0.2% (inactive) | 97.7% | -39.7% (inactive) | 104% | -0.577 (inactive) | -4.2e-05 (inactive) | 0.00718 (inactive) | 4.48% (inactive) | 9.32% (inactive) |
| O=C(C1CC2CCC1C2)N1CCN(Cc2ccc3c(c2)OCO3)CC1 (stereo not drawn) | 408 | 6.8% (inactive) | 17.4% (inactive) | 124% | -90.8% (inactive) | 116% | -0.579 (inactive) | -2.2e-05 (inactive) | 0.00565 (inactive) | 13.2% (inactive) | 19.3% (inactive) |
